The subject of assay [1] is MCF-7 breast cancer cells. In words: MTT cell viability assay, MCF-7. Particulars: for GI50: Homo sapiens, MCF7, 72 h, read-out: GI50 values (M) mean ± SD, MCF-7; for Selectivity indices (SI), MCF-7: MCF-7 versus MRC-5 fibroblasts. The assay is classed as cell-based, human. The method, boiled down: (§1)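 Cells were seeded at 3 × 10^3 per well and grown for 24 h at 37 °C/5% CO2. A T0 plate was read at dosing and the others after 72 h. MTT (5 mg mL−1 in PBS) was added for 2.5 h, formazan dissolved in DMSO, and absorbance read at 550 nm. GI50 was interpolated, in triplicate. SI compares MRC-5 with cancer-line activity.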
A general note: Formazan colour is commonly taken as a measure of viable cells.

In assay [2] the test system is HCT-116 colorectal carcinoma cells. As to the kind of experiment: MTT cell viability assay, HCT-116. Type of assay: cell-based, human. Particulars: for Selectivity indices (SI), HCT-116: HCT-116 versus MRC-5 fibroblasts; for GI50: Homo sapiens, HCT-116, 72 h, read-out: GI50 values (M) mean ± SD, HCT-116. The method, boiled down: as §1
The next assay has as its system MRC-5 fibroblasts. As to the kind of experiment: MTT cell viability assay, MRC-5 normal fibroblasts. The assay is classed as cell-based, human. The note with it: for GI50: Homo sapiens, MRC5, 72 h, read-out: GI50 values (M) mean ± SD, MRC-5; for more active against the carcinoma cell lines than MRC-5: selectivity over MRC-5. The method, boiled down: as §1
Assay [3] concerns MCF-7 cells. As to the kind of experiment: Cell count assay, MCF-7. Type of assay: cell-based. The note with it: Homo sapiens, MCF7, 72 h, read-out: growth inhibition, cell count. The method, boiled down: (§2)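 Cancer lines were grown in RPMI 1640 with 10% FBS and 1% glutamine at 37 °C/5% CO2, at ≤30 passages. Cells were seeded at 2 × 10^4 per well in 6-well plates and exposed to test compound at 5 or 10 μM for 72 h. Cells were counted by haemocytometer and expressed as % of control (mean ± SD), from 2 independent experiments in triplicate.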

Assay [4] deals with HCT-116 cells. In words: Clonogenic assay, HCT-116 colony formation. The assay is classed as cell-based, human. The note with it: 24 h exposure, second group, printed as HCT-116; for colony formation: 10 μM. The method, boiled down:
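HCT-116 cells (RPMI 1640, 10% FBS, 1% glutamine) were seeded at 400 per well in 6-well plates and left to attach for 24 h. They were given test compound at 5 or 10 μM for 24 h, with medium alone as control. Cells were then washed with cold PBS and grown in fresh medium at 37 °C until control colonies reached ≥50 cells. Colonies were methanol-fixed, stained with 0.05% methylene blue and counted. Survival fraction is % of control, from five independent trials (n = 2 each).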

In assay [5] the test system is HCT-116 cells. In words: Cell count assay, HCT-116. The assay is classed as cell-based. The note with it: Homo sapiens, HCT-116, 72 h, read-out: growth inhibition, cell count. The method, boiled down: as §2
Assay [6] concerns caspases 3 and 7 in HCT-116 cells. In words: Caspase-3/7 activity assay, HCT-116. Type of assay: cell-based, human. Particulars: HCT-116, 5 and 10 μM, 72 h. The method, boiled down:
(§3)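 Cells kept in log growth (passaged twice weekly, 37 °C/5% CO2, ≤30 passages) were seeded at 3 × 10^3 per well in opaque white 96-well plates and allowed 24 h at 37 °C. Test compound was added at 5 and 10 μM from fresh 10 mM DMSO stocks for 72 h. Homogeneous caspase-3/7 reagent was added and mixed at 300–500 rpm for 30 s. After 30 min at room temperature, fluorescence was read at 499 nm and 521 nm. Experiments were run in triplicate and reported as mean ± SD.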

Assay [7] has as its system caspases 3 and 7 in MCF-7 cells. In words: Caspase-3/7 activity assay, MCF-7. The note with it: MCF-7, 5 and 10 μM, 72 h. Type of assay: cell-based, human. The method, boiled down:
as §3

The subject of assay [8] is HCT-116 cells. In words: Cell cycle assay. The assay is classed as cell-based, human. Particulars: HCT-116, 5 and 10 μM, 24 h. The method, boiled down:
(§4)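 Cells were seeded in 10 cm dishes at 7 × 10^5 (control, 24 h) or 4 × 10^5 (48 and 72 h) per dish and left 24 h at 37 °C. They were then treated with test compound at 5 or 10 μM for 24 h. Floating and trypsinised cells were pooled, PBS-washed, held in cold hypotonic fluorochrome solution overnight at 4 °C in the dark, and analysed by flow cytometry (three internal repeats).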

Assay [9] relates to MCF-7 cells. In words: Cell cycle assay. The assay is classed as cell-based, human. The note with it: 24 h; for accumulation of events in G2/M phase: control 11%. The method, boiled down: as §4
The subject of a further assay is PARP-1 in HCT-116 cells. As to the kind of experiment: Western blot of whole and cleaved PARP, HCT-116. The assay is classed as cell-based, human. Particulars: HCT-116, 5 and 10 μM, 24 h. The method, boiled down:
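HCT-116 cells were seeded at 1–2 × 10^6 per dish, attached for 24 h, then exposed to test compound at 5 or 10 μM for 24 h. Lysate protein was measured by Bradford assay, and 50 μg per sample was run on SDS-PAGE and blotted to nitrocellulose. Blots were probed for PARP-1, with GAPDH as loading control, and quantified by densitometry. Data are mean ± SD of three independent experiments, analysed by ANOVA with Dunnett's test.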
A general note: Immunoblotting shows a protein as a band on a membrane.

The next assay has as its system ERK1/2. In words: Preliminary ERK1/2 inhibition experiments.

With `N#Cc1ccc(-c2csc(NN=Cc3c(F)c(F)c(F)c(F)c3F)n2)cc1` [3a′, 2-(2-((Pentafluorophenyl)methylene)hydrazinyl)-4-(4-cyanophenyl) thiazole], in assay [1], the GI50 came out at 1.7e-06 ± 3e-07 M and the “Selectivity indices (SI), MCF-7” value was 6.8. Also, in assay [2], the “Selectivity indices (SI), HCT-116” value was 2.8 and the GI50 is 4.2e-06 ± 1e-06 M. For the same compound, the GI50 in the assay with MRC-5 fibroblasts came to 1.16e-05 ± 6e-07 M. Further, the inhibition at 10 µM in the assay with MCF-7 cells [3] is 90 to 95%. For the same compound, the colony formation result in the assay with HCT-116 cells [4] was “completely prevented colony formation”.
Regarding `N#Cc1ccc(-c2csc(NN=Cc3sccc3Br)n2)cc1` [3b′, 2-(2-((3-Bromothiophen-2-yl)methylene)hydrazinyl)-4-(4-cyanophenyl) thiazole], in [1], the GI50 amounted to 3.9e-06 ± 5e-07 M and the “Selectivity indices (SI), MCF-7” value is 5. In assay [2], the “Selectivity indices (SI), HCT-116” value stood at 12.2 and the GI50 worked out at 1.6e-06 ± 2e-07 M. In the assay on MRC-5 fibroblasts, the GI50 turned out to be 1.95e-05 ± 3e-07 M and the “more active against the carcinoma cell lines than MRC-5” value was more than 5 ×. Besides, in the assay with HCT-116 cells [5], the inhibition at 5 µM was 50 to 55% and the inhibition at 10 µM lay in the range of 90 to 95%. Moreover, the colony formation entry in the assay on HCT-116 cells [4] is listed as “completely prevented colony formation”. Also, the “caspase 3 and 7 activation” value in [6] is listed as “Significant dose-dependent caspase activation”. In addition, in [7], the “caspase 3 and 7 activation” value is “Significant dose-dependent caspase activation”.
With `N#Cc1ccc(-c2csc(NN=Cc3ccccc3F)n2)cc1` [Compound 3a, 2-(2-(2-Fluorobenzylidene)hydrazinyl)-4-(4-cyanophenyl) thiazole], in the assay on HCT-116 cells [4], the colony formation result was “completely prevented colony formation”.
As to `Cc1cccc(C=NNc2nc(-c3ccc(C#N)cc3)cs2)c1O` [Compound 3f, 2-(2-(2-Hydroxy-3-methylbenzylidene) hydrazinyl)-4-(4-cyanophenyl) thiazole], in assay [1], the GI50 is 1e-06 ± 4e-07 M and the “Selectivity indices (SI), MCF-7” value amounted to 17.3. Moreover, in assay [2], the “Selectivity indices (SI), HCT-116” value turned out to be 10.8 and the GI50 turned out to be 1.6e-06 ± 1e-07 M. Also, in the assay with MRC-5 fibroblasts, the GI50 was found to be 1.73e-05 ± 7e-07 M and the “more active against the carcinoma cell lines than MRC-5” value is reported as more than 10 ×. The “SI over MRC-5 fibroblasts” value in the assay on MRC-5 fibroblasts (cancer cell line not given) is recorded as more than 10. Besides, in the assay on MCF-7 cells [3], the inhibition at 5 µM lay in the range of 55 to 60% and the inhibition at 10 µM is 100%. Moreover, the “inhibition of colony formation” value with HCT-116 cells [4] (5 μM) was “completely inhibiting colony formation”. For the same compound, the colony formation result with HCT-116 cells [4] is given as “completely inhibiting colony formation”. Also, the Pre-G1 events in the assay on HCT-116 cells [8] is on record as 5–8%. Moreover, the “accumulation of events in G2/M phase” value in the assay on MCF-7 cells [9] (MCF-7, 5 μM) came out at 23%. Also, in the assay with MCF-7 cells [9] (MCF-7, 10 μM), the “accumulation of events in G2/M phase” value is 28%. Further, the pre-G1 cell populations entry in the assay with MCF-7 cells [9] (MCF-7, 5 and 10 μM) was “negligible”. The “caspase 3 and 7 activation” value in assay [6] is listed as “Significant dose-dependent caspase activation”. In addition, the “caspase 3 and 7 activation” value in assay [7] is given as “Significant dose-dependent caspase activation”. Besides, in the assay on PARP-1 in HCT-116 cells, the PARP-1 cleavage entry is “induces concentration-dependent PARP-1 cleavage” and the “whole PARP expression” value is listed as “down-regulation of whole PARP”. Moreover, the ERK1/2 inhibition entry in the assay with ERK1/2 is listed as “showed ERK1/2 inhibition”.
For `N#Cc1ccc(-c2csc(NN=Cc3cc(Br)ccc3O)n2)cc1` [Compound 3h, 2-(2-(5-Bromo-2-hydroxybenzylidene) hydrazinyl)-4-(4-cyanophenyl) thiazole], the GI50 in assay [1] is 7e-06 ± 3e-07 M; in assay [2] it was 4.4e-06 ± 3e-07 M; in the assay on MRC-5 fibroblasts, 1.58e-05 ± 2e-07 M. In addition, the “Selectivity indices (SI), MCF-7” value in [1] is 2.3. In addition, the “Selectivity indices (SI), HCT-116” value in assay [2] is 3.6. For the same compound, the inhibition at 10 µM with MCF-7 cells [3] lay in the range of 65 to 70%.
`N#Cc1ccc(-c2csc(NN=Cc3c(Cl)cccc3Cl)n2)cc1` [Compound 3n, 2-(2-(2,6-Dichlorobenzylidene)hydrazinyl)-4-(4-cyanophenyl) thiazole]: in [1], the 50% growth inhibitory concentration (GI50) was determined as 2.54e-05 ± 1.6e-06 M and the “Selectivity indices (SI), MCF-7” value is 0.5. In assay [2], the “Selectivity indices (SI), HCT-116” value worked out at 11 and the GI50 was determined as 1.1e-06 ± 5e-07 M. Further, in the assay with MRC-5 fibroblasts, the GI50 is 1.21e-05 ± 4e-07 M. Further, in the assay on HCT-116 cells [5], the inhibition at 5 µM fell in the range of 50 to 55% and the inhibition at 10 µM came out at 100%.
Regarding `N#Cc1ccc(-c2csc(NN=Cc3cc(F)cc(C(F)(F)F)c3)n2)cc1` [Compound 3q, 2-(2-(3-Fluoro-5-(trifluoromethyl)benzylidene) hydrazinyl)-4-(4-cyanophenyl) thiazole], in assay [1], the GI50 turned out to be 2.6e-06 ± 1e-07 M and the “Selectivity indices (SI), MCF-7” value worked out at 3.5. Further, in assay [2], the “Selectivity indices (SI), HCT-116” value stood at 4.1 and the GI50 turned out to be 2.2e-06 ± 1e-07 M. Further, in the assay on MRC-5 fibroblasts, the GI50 was 9e-06 ± 1e-07 M. Besides, in the assay on HCT-116 cells [4], the colony formation entry is reported as “completely prevented colony formation”.
With `Cc1ccc(C=NNc2nc(-c3ccc(C#N)cc3)cs2)cc1C` [Compound 3t, 2-(2-(3,4-Dimethylbenzylidene)hydrazinyl)-4-(4-cyanophenyl) thiazole], in assay [1], the GI50 was determined as 4.5e-06 ± 1.4e-06 M and the “Selectivity indices (SI), MCF-7” value was determined as 2.9. Also, in assay [2], the “Selectivity indices (SI), HCT-116” value stood at 2 and the GI50 amounted to 6.5e-06 ± 2.6e-06 M. Moreover, in the assay on MRC-5 fibroblasts, the GI50 was 1.32e-05 ± 3e-07 M. Also, in the assay with HCT-116 cells [4], the colony formation entry is “completely prevented colony formation”.

Usually GI50 stands for the concentration at which growth is held to half of that of the control. The inhibition is how much of the control response was suppressed.

The values above are taken from paper PMC9704493 (RSC Advances, 2022).
